From PubChem BioAssay
Compounds with a hit are over-represented: about 4% of the library has one in this group of screens.
SENP1 inh = human SENP1 catalytic domain inhibitors, primary screen, biochemical, FRET, uHTS. Sentrin-specific protease 1 (Homo sapiens), Q9P0U3. inhibition, % at 10 µM. recombinant SENP1 catalytic domain, CyPet-SUMO1-YPet FRET cleavage. hit rate 0.21% among 360,000. AID 624204, 2012;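 active = inhibition at least 30% at 10 µM, raw YFP signal under a set limit, fluorescence ratio 0.5 to 1.5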;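 also: 0% = enzyme with DMSO and 100% = no enzyme wells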
Target sequence (Q9P0U3 419-644 limits assumed): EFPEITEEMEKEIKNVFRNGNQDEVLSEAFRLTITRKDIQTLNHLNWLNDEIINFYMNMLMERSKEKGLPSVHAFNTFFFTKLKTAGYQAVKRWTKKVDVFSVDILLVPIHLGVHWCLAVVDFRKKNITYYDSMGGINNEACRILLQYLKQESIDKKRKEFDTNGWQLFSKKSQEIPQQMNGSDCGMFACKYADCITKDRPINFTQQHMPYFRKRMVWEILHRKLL
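Controls: no-enzyme wells low, DMSO-plus-enzyme wells high control. Test system: human recombinant His6-tagged SENP1 catalytic domain enzyme. Reagent: SFCypet-SUMO1-SFYpet FRET protein substrate, 25 nM final. Doses: one dose per compound, 10 µM, 0.5% DMSO. Detection: FRET, CFP and YFP emission. Timing: 50 min reaction at room temperature.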
Arrestin-AP2 inh = inhibitors of beta-arrestin/AP2 binding, primary screen, biochemical, GPCR trafficking, flow cytometry; beta-arrestin 1 C-terminal peptide binding to AP2 beta2-adaptin appendage (human); FITC-arrestin peptide / GST-AP2 beads; AP2 beta2 appendage carries R879A mutation; inhibition, % at 10 µM; hit rate 0.31% among 340,000; AID 504490, 2011;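 active = inhibition above a set limit, near 3 SD of compounds lacking own fluorescence, cut at about 54% in these data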;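 also: plate controls were DMSO wells for no effect and 5 µM unlabelled arrestin peptide for full effect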
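System: GST-AP2 R879A bound to glutathione beads, E. coli-expressed. Also added: 50 nM FITC-arrestin peptide. Schedule: compound with beads 12 min RT, then probe 1 h RT. Signal: bead flow cytometry, FITC channel. Read-out basis: percent response.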
hiPSC survival = enhancers of single-cell hiPSC survival, primary screen, ATPlite luminescence. hit rate 0.044% among 360,000. 100% = ROCK inhibitor wells, 0% = DMSO. survival enhancement, % at 20 µM. AID 602274, 2012; in the data active = survival enhancement above about 18%;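 also: cells exposed to compounds for 16 hours before the ATP read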
Cardio protect = cardioprotection against H2O2-induced cell death, primary screen, uHTS, H9c2 cells, ATPLite luminescence. H9c2 cardiomyocytes, H2O2 injury protection, 2 h. protection from H2O2 cell death, % at 20 µM. hit rate 0.63% among 360,000;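 active = compounds giving at least 50% protection of heart cells from peroxide-induced death in the single-dose screen, raw or plate-pattern-corrected value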;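 also: 0% = DMSO wells with peroxide and 100% = DMSO wells without peroxide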
FAS-TE inh = FAS thioesterase domain inhibitors, primary screen, biochemical, fluorescence intensity, uHTS. recombinant FAS-TE, OMFH fluorogenic substrate, fluorescence endpoint. Fatty acid synthase (Homo sapiens), P49327. hit rate 0.67% among 360,000. inhibition, % at 15 µM;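 active = compounds whose normalised, plate-corrected inhibition of enzyme fluorescence in the single-dose primary screen is 50% or more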;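 also: 0% = DMSO with enzyme and 100% = substrate without enzyme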
NR3A LBD binder = binders of NR3A ligand-binding domain, primary screen, biophysical, differential scanning fluorimetry, uHTS. Tm shift relative to glycine control, % at 25 µM. hit rate 2.5% among 340,000. Glutamate receptor ionotropic, NMDA 3A (GRIN3A) ligand-binding domain. NR3A LBD differential scanning fluorimetry, Tm shift; 0% = protein alone, 100% = glycine-bound protein;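 active = melting temperature shift of at least 10% of the positive control shift, at one fixed dose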
Numbers without * were called inactive; nt = not tested or not shown; ! = not confirmed by another sample.

SMILES | SENP1 inh | Arrestin-AP2 inh | hiPSC survival | Cardio protect | FAS-TE inh | NR3A LBD binder
CCOC(=O)c1c(NC(=O)c2c(N)n(CCCOC)c3nc4ccccc4nc23)sc2c1CCCC2 | -18.9 | 2.6 | -0.1 | 16.8 | 5.2 | 23.9*
CN(C)c1ccc(/C=C2/C(=O)NC(=O)N(Cc3ccco3)C2=O)cc1 | -16.3 | 0.7 | 0.1 | 8.2 | -4.1 | 2.1
O=C1NC(=O)C(=Cc2ccc(N3CCOCC3)o2)C(=O)N1 | 2.4 | 12.8 | 1.0 | -4.7 | -2.5 | 0.8
CCN1C(=O)/C(=C/c2ccc(N(CC)CC)cc2OC)C(=O)NC1=S | -4.3 | -8.0 | 0.7 | -10.6 | -2.9 | 14.1*
O=S(=O)(c1ccc(Cl)cc1)N1Cc2cc(Br)ccc2-n2nncc2C1 | 0.9 | nt | 1.3 | -5.4 | 19.4 | nt
CCOCCCn1c(N)c(C(=O)Nc2sc3c(c2C(=O)OC)CCCC3)c2nc3ccccc3nc21 | -27.2 | 11.1 | -1.9 | 39.9 | -0.1 | 17.2*
O=c1c2ccccc2nc(CSc2ncnc3nc[nH]c23)n1-c1ccc(Cl)c(Cl)c1 | -3.8 | -6.4 | -0.2 | 67.6* | -13.2 | -2.8
CCCCn1nnnc1C(C1CC1)N1CCC(n2c(=O)[nH]c3ccccc32)CC1 (stereo unspecified) | 2.5 | nt | 1.8 | 13.6 | -0.2 | nt
C=CCn1c(O)c(C(C)=NCCN2CCOCC2)c(=O)[nH]c1=O | -5.3 | -0.1 | 0.8 | 4.6 | -10.1 | 2.9
C=CCn1c(O)c(/C(C)=N/N2CCCCCC2)c(=O)[nH]c1=O | -0.3 | 7.4 | -0.3 | 1.6 | -1.6 | 13.9*
CC1=C(C)CN2CC(C#N)=C(N)C2C1 (stereo unspecified) | -10.6 | nt | 0.1 | -2.3 | 0.9 | nt
CCN(CC)c1ccc(/C=C2\C(=O)NC(=S)N(C)C2=O)o1 | 86.2* | 4.3 | -0.3 | -3.5 | -4.9 | -2.7
CCC(C)N1C(=O)NC(=O)C2(Cc3c(ccc4ccccc34)N(C)C2)C1=O (stereo unspecified) | -28.9 | 21.6 | -0.8 | 68.6* | 4.1 | 0.8
O=C1NCN(c2ccccc2)C12CCN(C(CCc1ccccc1)c1nnnn1C1CCCCC1)CC2 (stereo unspecified) | -0.9 | nt | 1.3 | -2.3 | 29.1 | nt
COc1ccc(-n2nnnc2C(CCSC)N2CCC(n3c(=O)[nH]c4ccccc43)CC2)cc1 (stereo unspecified) | 0.7 | nt | 1.0 | 45.5 | 5.6 | nt
C=C(C=O)CC1CC(O)[C@]2(C)OC3CC4OC5C[C@]6(C)O[C@]7(C)CCC8OC9C[C@]%10(C)OC%11C(C)=CC(=O)OC%11CC%10OC9C[C@@H](C)C8OC7CC6O[C@]5(C)CC5OC5C4OC3CC2O1 (stereo partly specified) | -1.0 | -3.4 | 39.9* | -36.0 | -2.6 | 0.5
CCN(CC)c1ccc(/C=C2/C(=O)NC(=O)N(Cc3ccco3)C2=O)cc1 | -24.2 | 3.6 | 0.7 | 9.4 | -9.6 | 23.6*
COc1ccc(C(=O)O)cc1OC | 3.9 | -4.7 | 2.9 | -0.2 | -5.9 | 0.8
Cc1ccc2nsnc2c1-n1c(C)nc2ccccc2c1=O | 3.3 | 9.9 | 3.2 | -0.9 | -3.2 | 17.1*
Cc1ccc(-n2c(C)nc3ccccc3c2=O)cc1C | 2.4 | 7.4 | 0.2 | -5.4 | -5.8 | -0.3
CCOC(=O)c1cccc(C2=C(CNC(=O)c3ccc([N+](=O)[O-])cc3)[C@H]3CC[C@@H](C2)N3Cc2ccccc2)c1 | 0.1 | nt | -1.1 | 41.5 | 24.9 | nt
CCOC(=O)c1cccc(C2=C(CNC(C)=O)[C@H]3CC[C@@H](C2)N3Cc2ccccc2)c1 | 0.8 | nt | 1.9 | -2.4 | -8.6 | nt
COc1nc2ccccc2c(=O)n1-c1ccc(C)cc1 | 0.3 | -1.2 | -0.7 | 0.5 | -9.8 | -9.9
CCOc1cc(/C=C2/C(=O)NC(=O)N(c3ccc(CC)cc3)C2=O)ccc1OC(=O)c1cccs1 | -0.2 | 24.4 | -0.8 | -5.7 | -1.1 | 73.8*
C=C(COC(C)=O)CC1CC(O)[C@]2(C)OC3CC4OC5C[C@]6(C)O[C@]7(C)CCC8OC9C[C@]%10(C)OC%11C(C)=CC(=O)OC%11CC%10OC9C[C@@H](C)C8OC7CC6O[C@]5(C)C/C=C\C4OC3CC2O1 (stereo partly specified) | 1.3 | -2.0 | -0.2 | -12.5 | 87.1* | 4.9
SMILES | SENP1 inh | Arrestin-AP2 inh | hiPSC survival | Cardio protect | FAS-TE inh | NR3A LBD binder
O=C1NC(=S)NC(=O)C1Cc1ccccc1 | 2.9 | 30.7 | 1.9 | -4.6 | -2.2 | 12.6*
CCN(CC)c1ccc(C=C2C(=O)N(C)C(=S)N(C)C2=O)o1 | 87.0* | 23.0 | 3.4 | 5.3 | -21.6 | -0.7
CN1C(=O)C(=Cc2ccc(N3CCCCC3)o2)C(=O)N(C)C1=S | 88.2* | 21.7 | 3.9 | -11.9 | -22.1 | 3.0
O=C(O)c1cc[c]([Hg][Cl])cc1 | -2.7 | 95.2* | -3.9 | -29.1 | 12.9 | 0.6
Nc1c(Br)cc2c3c(cccc13)-c1ccccc1-2 | nt | nt | nt | nt | nt | 7.8
COc1ccc(-n2c(SC)nc3ccccc3c2=O)cc1 | 1.8 | -0.9 | 9.5 | -7.7 | 7.6 | -0.1
CCCCCN1C(=O)c2ccccc2[C@@]2(C(=O)OCC)Cc3cc(OC)ccc3[C@@H]12 | -0.7 | nt | -1.0 | nt | 47.3 | nt
CCC(c1nnnn1Cc1ccccc1)N1CCC2(CC1)C(=O)NCN2c1ccccc1 (stereo unspecified) | 4.2 | nt | -1.1 | 14.7 | -6.2 | nt
CCN(CC)c1ccc(/C=C2\C(=O)NC(=S)N(c3ccc(OC)cc3OC)C2=O)o1 | 78.3* | -9.6 | 0.3 | -1.5 | -10.7 | 1.2
COc1ccc(N2C(=O)/C(=C/C=C/c3ccccc3[N+](=O)[O-])C(=O)NC2=S)cc1 | nt | nt | nt | nt | nt | 100.3*
CCCCCn1c(N)c(C(=O)NCc2cccs2)c2nc3ccccc3nc21 | nt | nt | nt | nt | nt | 9.5
O=c1c2ccccc2nc(/C=C/c2ccc(O)cc2)n1-c1cccc(O)c1 | -20.1 | 6.8 | -2.2 | 39.1 | 3.6 | -3.0
CN(C)C(=O)Oc1cccc(-c2cn3cc(Cl)ccc3n2)c1 | 0.6 | 15.3 | -0.8 | -10.5 | -5.4 | -10.6
CN1C(=O)C(=Cc2ccc(SC3CCCCC3)o2)C(=O)N(C)C1=O | 9.1 | 2.3 | 1.9 | 3.5 | -8.4 | 2.7
O=c1c2ccccc2nc(/C=C/c2ccc(O)cc2)n1-c1ccc(O)cc1 | -10.8 | 36.6 | -0.7 | 55.4* | -0.4 | -20.8
COc1ccc(-n2c(/C=C/c3ccc(O)cc3)nc3ccccc3c2=O)cc1 | -20.5 | 33.3 | 1.4 | 52.6* | 8.6 | -3.7
COc1ccc(-n2c(/C=C/c3ccc(O)c(OC)c3)nc3ccccc3c2=O)cc1 | -24.6 | 31.5 | -0.9 | 87.5* | 10.9 | -8.4
CCCCn1c(N)c(C(=O)OCCOC)c2nc3ccccc3nc21 | -45.3 | 13.4 | -0.8 | 0.1 | -3.9 | -0.3
